Assay results published in ChEMBL document CHEMBL4396915, “Synthesis of new thiazolyl-pyrazolyl-1,2,3-triazole derivatives as potential antimicrobial agents” (2019).
≈ marks a conversion by molar mass, not a printed value. Calls of active or inactive are those of the source. The rule behind the calls is not given here.

What was measured:
Format in all cases: functional
Rhodotorula glutinis [1] = experiment: Antifungal activity against Rhodotorula glutinis NCIM 3168 assessed as zone of inhibition at 80 ug/well incubated for 48 to 72 hrs by agar well diffusion method; details: for zone of inhibition at 80 µg/disc: read-out: IZ
Outline: (§1)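 Fungi kept on potato dextrose agar slants and grown in potato dextrose broth. 500 microlitres of 48-72 h spore suspension swabbed onto Mueller Hinton agar. Compounds in DMSO loaded into 5 mm wells, with a DMSO vehicle plate and fluconazole/ravuconazole positive-control plate. Incubated 48-72 h at 30 C. Clear zone measured in mm, mean of five replicates.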

Escherichia coli = experiment: Antibacterial activity against Escherichia coli NCIM 2574 assessed as zone of inhibition at 80 ug/well incubated for 24 to 48 hrs by agar well diffusion method; details: for zone of inhibition at 80 µg/disc: read-out: IZ
Outline: (§2)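 Strains from NCIM kept on nutrient agar slants at 4 C and grown overnight at 37 C in nutrient broth. 500 microlitres of 24-48 h culture swabbed onto nutrient agar. Compounds in DMSO loaded into 5 mm wells, with a DMSO vehicle plate and streptomycin reference. Incubated 24-48 h at 37 C. Zone of inhibition measured in mm and averaged over 4 replicates.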

Candida albicans [2] = experiment: Antifungal activity against Candida albicans NCIM 3100 assessed as zone of inhibition at 80 ug/well incubated for 48 to 72 hrs by agar well diffusion method; details: for zone of inhibition at 80 µg/disc: read-out: IZ; outline: as §1
[3] = tested on: Staphylococcus epidermidis; experiment: Antibacterial activity against Staphylococcus albus NCIM 2178 assessed as zone of inhibition at 80 ug/well incubated for 24 to 48 hrs by agar well diffusion method; details: for zone of inhibition at 80 µg/disc: read-out: IZ; outline: as §2
Aspergillus niger [4] = experiment: Antifungal activity against Aspergillus niger NCIM 504 assessed as zone of inhibition at 80 ug/well incubated for 48 to 72 hrs by agar well diffusion method; details: for zone of inhibition at 80 µg/disc: read-out: IZ; outline: as §1
Proteus mirabilis = experiment: Antibacterial activity against Proteus mirabilis NCIM 2388 assessed as zone of inhibition at 80 ug/well incubated for 24 to 48 hrs by agar well diffusion method; outline: as §2
Candida albicans [5] = experiment: Antifungal activity against Candida albicans NCIM 3100 assessed as inhibition of fungal growth incubated for 48 to 72 hrs by broth microdilution susceptibility method
Outline: (§3)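 Tube micro-dilution in Sabouraud liquid medium. Stocks were made in DMSO and serially diluted twofold in broth to final […]. Tubes inoculated with organisms grown in potato dextrose broth and held 48-72 h at 30 C. MIC is the lowest concentration with no growth. DMSO and uninoculated-media controls were included, in triplicate.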

Aspergillus niger [6] = experiment: Antifungal activity against Aspergillus niger NCIM 504 assessed as inhibition of fungal growth incubated for 48 to 72 hrs by broth microdilution susceptibility method; outline: as §3
Rhodotorula glutinis [7] = experiment: Antifungal activity against Rhodotorula glutinis NCIM 3168 assessed as inhibition of fungal growth incubated for 48 to 72 hrs by broth microdilution susceptibility method; outline: as §3

| SMILES | zone of inhibition at 80 µg/disc (Rhodotorula glutinis [1]) [mm] | zone of inhibition at 80 µg/disc (Escherichia coli) [mm] | zone of inhibition at 80 µg/disc (Candida albicans [2]) [mm] | zone of inhibition at 80 µg/disc [3] [mm] | zone of inhibition at 80 µg/disc (Aspergillus niger [4]) [mm] | inhibition zone (IZ) (Proteus mirabilis) | MIC (Candida albicans [5]) | MIC (Aspergillus niger [6]) | MIC (Rhodotorula glutinis [7]) | inhibition zone (IZ) (Escherichia coli) | inhibition zone (IZ) [3] | inhibition zone (IZ) (Rhodotorula glutinis [1]) | inhibition zone (IZ) (Aspergillus niger [4]) | inhibition zone (IZ) (Candida albicans [2]) | zone of inhibition at 80 µg/disc (Proteus mirabilis; read-out: IZ) [mm] |
| --- | --- | --- | --- | --- | --- | --- | --- | --- | --- | --- | --- | --- | --- | --- | --- |
| Cc1nc(-c2ccc(Cl)cc2)sc1-c1nn(-c2ccccc2)cc1-c1cn(Cc2ccc(F)cc2)nn1 | 20 | 12.2 | 13.8 | 11.3 | 12.5 | inactive | 250 mg/L (≈ 474 µM) | 62.5 mg/L (≈ 119 µM) | 125 mg/L (≈ 237 µM) | – | – | – | – | – | – |
| Cc1nc(-c2ccc(Br)cc2)sc1-c1nn(-c2ccccc2)cc1-c1cn(Cc2ccc(F)cc2)nn1 | 11.7 | 11.8 | 12 | 12 | 17 | inactive | 125 mg/L (≈ 219 µM) | 62.5 mg/L (≈ 109 µM) | 62.5 mg/L (≈ 109 µM) | – | – | – | – | – | – |
| Cc1nc(-c2ccc(Cl)cc2)sc1-c1nn(-c2ccccc2)cc1-c1cn(Cc2ccc(Cl)cc2)nn1 | 14 | 9.8 | 11.3 | 11.5 | 12.3 | inactive | inactive | 125 mg/L (≈ 230 µM) | 62.5 mg/L (≈ 115 µM) | – | – | – | – | – | – |
| Cc1nc(-c2ccc(Br)cc2)sc1-c1nn(-c2ccccc2)cc1-c1cn(Cc2ccccc2)nn1 | 16.2 | 11.5 | 14.6 | 14.6 | 13.4 | inactive | 125 mg/L (≈ 226 µM) | 62.5 mg/L (≈ 113 µM) | 62.5 mg/L (≈ 113 µM) | – | – | – | – | – | – |
| OC(Cn1cncn1)(Cn1cncn1)c1ccc(F)cc1F [FLUCONAZOLE] | 25.3 | – | 20.2 | – | 18.4 | inactive | 7.81 mg/L (≈ 25.5 µM) | 7.81 mg/L (≈ 25.5 µM) | 7.81 mg/L (≈ 25.5 µM) | inactive | inactive | – | – | – | – |
| Cc1nc(-c2ccccc2)sc1-c1nn(-c2ccccc2)cc1-c1cn(Cc2ccc(Br)cc2)nn1 | 17.5 | 12 | 16.4 | 13 | 14 | inactive | 125 mg/L (≈ 226 µM) | 62.5 mg/L (≈ 113 µM) | 62.5 mg/L (≈ 113 µM) | – | – | – | – | – | – |
| Cc1nc(-c2ccccc2)sc1-c1nn(-c2ccccc2)cc1-c1cn(Cc2ccc(F)cc2)nn1 | 14.6 | 11 | 15.8 | 10 | 16.4 | inactive | 125 mg/L (≈ 254 µM) | 125 mg/L (≈ 254 µM) | 125 mg/L (≈ 254 µM) | – | – | – | – | – | – |
| C[C@@H](c1nc(-c2ccc(C#N)cc2)cs1)[C@](O)(Cn1cncn1)c1ccc(F)cc1F [RAVUCONAZOLE] | 20.1 | – | 28.6 | – | 20.2 | inactive | 7.81 mg/L (≈ 17.9 µM) | 31.2 mg/L (≈ 71.4 µM) | 15.6 mg/L (≈ 35.7 µM) | inactive | inactive | – | – | – | – |
| Cc1nc(-c2ccc(Br)cc2)sc1-c1nn(-c2ccccc2)cc1-c1cn(Cc2ccc(Cl)cc2)nn1 | 14.8 | 11 | 14.8 | – | 13.5 | inactive | 125 mg/L (≈ 213 µM) | 62.5 mg/L (≈ 106 µM) | 125 mg/L (≈ 213 µM) | – | inactive | – | – | – | – |
| Cc1ccc(-c2nc(C)c(-c3nn(-c4ccccc4)cc3-c3cn(Cc4ccc(Br)cc4)nn3)s2)cc1 | 18.8 | 11 | 14 | 12.2 | 14.4 | inactive | 125 mg/L (≈ 220 µM) | 31.2 mg/L (≈ 55.1 µM) | 62.5 mg/L (≈ 110 µM) | – | – | – | – | – | – |
| Cc1nc(-c2ccc(Cl)cc2)sc1-c1nn(-c2ccccc2)cc1-c1cn(Cc2ccccc2)nn1 | 15.2 | 12.8 | 15.2 | 11 | 12.3 | inactive | 500 mg/L (≈ 982 µM) | 31.2 mg/L (≈ 61.4 µM) | 125 mg/L (≈ 246 µM) | – | – | – | – | – | – |
| Cc1nc(-c2ccc(Br)cc2)sc1-c1nn(-c2ccccc2)cc1-c1cn(Cc2ccc(Br)cc2)nn1 | – | – | 15 | – | – | inactive | inactive | inactive | inactive | inactive | inactive | inactive | inactive | – | – |
| Cc1ccc(-c2nc(C)c(-c3nn(-c4ccccc4)cc3-c3cn(Cc4ccccc4)nn3)s2)cc1 | 18.4 | – | 15.8 | 11.2 | – | inactive | 125 mg/L (≈ 256 µM) | 62.5 mg/L (≈ 128 µM) | 125 mg/L (≈ 256 µM) | inactive | – | – | inactive | – | – |
| Cc1nc(-c2ccc(F)cc2)sc1-c1nn(-c2ccccc2)cc1-c1cn(Cc2ccc(Br)cc2)nn1 | 16.5 | – | 14.4 | 11.4 | 16.8 | inactive | 125 mg/L (≈ 219 µM) | 125 mg/L (≈ 219 µM) | 62.5 mg/L (≈ 109 µM) | inactive | – | – | – | – | – |
| CN[C@@H]1[C@H](O[C@H]2[C@H](O[C@H]3[C@H](O)[C@@H](O)[C@H](N=C(N)N)[C@@H](O)[C@@H]3N=C(N)N)O[C@@H](C)[C@]2(O)C=O)O[C@@H](CO)[C@H](O)[C@H]1O [STREPTOMYCIN] | – | 25 | – | 21.6 | – | – | – | – | – | – | – | inactive | inactive | inactive | 18.5 |
| Cc1nc(-c2ccc(Cl)cc2)sc1-c1nn(-c2ccccc2)cc1-c1cn(Cc2ccc(Br)cc2)nn1 | 18.8 | 11 | 17.6 | 11.8 | 12 | inactive | 250 mg/L (≈ 425 µM) | 62.5 mg/L (≈ 106 µM) | 62.5 mg/L (≈ 106 µM) | – | – | – | – | – | – |
| Cc1nc(-c2ccccc2)sc1-c1nn(-c2ccccc2)cc1-c1cn(Cc2ccccc2)nn1 | – | – | – | – | – | inactive | inactive | inactive | inactive | – | – | – | – | – | – |
